Active and inactive are the calls of the source. No cut-off for these calls is given here.
Legend:
[1] = biological target: Cellular tumor antigen p53 (Homo sapiens) (UniProt P04637); assay: Activation of p53 in human T24 cells assessed as increase in p21 level up to 10 uM after 24 hrs by Western blot analysis; assay type: cell-based
Outline: (§1)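 T24 cells, 3 × 10^5 per well, grown to 85−95% confluence, then exposed to 0−10 μM for 24 h. Whole-cell extracts in sample buffer run on SDS-polyacrylamide gels and transferred to nitrocellulose. Blots probed with primary antibodies and AP-linked anti-rabbit IgG, detected by ECL. Blots stripped and reprobed for β-actin as loading control.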

T-24 [2] = assay: Induction of apoptosis in human T24 cells assessed as activation of caspase-3 at 10 uM by FITC-DEVD-FMK based flow cytometric analysis (reference value: 2.8%)
Escherichia coli = assay: Induction of conformational change in Escherichia coli pBR322 DNA at 1 to 10 uM after 1 hr by DNA relaxation assay
Outline: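 Plasmid pBR322 incubated 1 h with 1–10 μM in 5 mM Tris-HCl, 50 mM NaCl, pH 7.2. Samples run on 1.5% agarose and stained with 0.5 μg/mL ethidium bromide. Lane controls: 1% DMSO (negative) and ethidium bromide (positive).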

Mus musculus [3] = assay: Toxicity in BALB/C nude mouse xenografted with human HepG2 cells assessed as effect on food consumption at 6 to 12 mg/kg, ip administered every 2 days for 16 days; assay type: organism-based; conditions: in vivo
Outline: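 Male BALB/C nude mice with HepG2 flank xenografts, n = 6/group. Given ip 6 or 12 mg/kg every 2 days in 5% DMSO/saline; vehicle and HCPT 6 mg/kg as controls. Clinical signs, food intake and body weight monitored; tumour size and weight measured three times weekly.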

T-24 [4] = assay: Effect on cell cycle distribution in human T24 cells assessed as live cells at 5 uM after 1 hr by Annexin V-FITC/propidium iodide staining based FACS analysis (reference value: 98.3%); assay type: functional
HeLa = assay: Antiproliferative activity against human HeLa cells by MTT assay; assay type: functional, cell-based
Outline: (§2)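 Cell lines cultured in RPMI 1640 with 10% FBS. Viability read by MTT (5 mg/mL, 4 h at 37 °C), with formazan dissolved in DMSO and absorbance taken at 490 nm. Viability (%) = A490 treated / A490 control × 100. IC50 taken from dose-response curves, from three independent experiments each run in triplicate.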

T-24 [5] = assay: Antiproliferative activity against human T24 cells harboring scRNA after 48 hrs by MTT assay; assay type: functional, cell-based
Outline: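 T24 cells pre-exposed to p53-siRNA or scrambled RNA for 24 h, then treated with a concentration series for 48 h. Proliferation measured by MTT read at 490 nm, expressed as % of control absorbance.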

T-24 [6] = assay: Induction of apoptosis in human T24 cells assessed as necrotic cells at 10 uM by Annexin V-FITC/propidium iodide based flow cytometric analysis (reference value: 8.53%); assay type: functional
J82 [7] = assay: Cell cycle arrest in human J82 cells assessed as accumulation at G1 phase at 10 uM after 48 hrs by propidium iodide staining based FACS analysis (reference value: 42.29 %); assay type: functional
Outline: (§3)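 Cells treated with 1−10 μM for 48 h, trypsinized, and fixed in 70% ethanol. Stained with 50 μg/mL propidium iodide and phase distribution analyzed by flow cytometry. Mean ± SD from three independent measurements.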

Mus musculus [8] = assay: Induction of phospho-p53 expression in BALB/C nude mouse xenografted with human T24 cells at 6 to 12 mg/kg, ip administered every 2 days for 16 days by immunoblot analysis
T-24 [9] = assay: Induction of apoptosis in human T24 cells assessed as necrotic cells at 1 uM by Annexin V-FITC/propidium iodide based flow cytometric analysis (reference value: 8.53%); assay type: functional
J82 [10] = assay: Cell cycle arrest in human J82 cells assessed as accumulation at G1 phase at 1 uM after 48 hrs by propidium iodide staining based FACS analysis (reference value: 42.29 %); assay type: functional; outline: as §3
T-24 [11] = assay: Effect on p53 protein expression in human T24 cells up to 10 uM after 24 hrs by Western blot analysis; assay type: functional, cell-based
Outline: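 T24 cells (3 × 10^5 per well) grown to 85–95% confluence, then exposed 24 h to 0–10 μM. Whole-cell extracts run on SDS-PAGE and blotted to nitrocellulose. Probed with the indicated antibodies and AP-linked anti-rabbit IgG, with ECL detection. Blots stripped and reprobed for β-actin as loading control.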

Mus musculus [12] = assay: Toxicity in BALB/C nude mouse xenografted with human HepG2 cells assessed as change in body weight at 6 mg/kg, ip administered every 2 days for 16 days; assay type: organism-based; conditions: in vivo
Outline: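 HepG2-xenografted male BALB/C nude mice treated ip at 6 mg/kg every 2 days; vehicle was 5% DMSO in saline. Body weight recorded three times weekly and at the end of treatment.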

T-24 [13] = assay: Induction of apoptosis in human T24 cells assessed as activation of caspase-3 at 5 uM by FITC-DEVD-FMK based flow cytometric analysis (reference value: 2.8%)
MGC-803 = assay: Antiproliferative activity against human MGC803 cells by MTT assay; assay type: functional, cell-based; outline: as §2
[14] = biological target: Cellular tumor antigen p53 (Homo sapiens) (UniProt P04637); assay: Induction of phospho-p53 accumulation in human T24 cells assessed as disruption of Bak-Bcl-xl interaction up to 10 uM by coimmunoprecipitation assay; assay type: cell-based
HepG2 [15] = assay: Antitumor activity against human HepG2 cells xenografted in BALB/C nude mouse assessed as tumor growth inhibition at 12 mg/kg, ip administered every 2 days for 16 days relative to control; assay type: functional; conditions: read-out: TGI
Outline: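 Male BALB/c nude mice, 6 weeks old, given subcutaneous flank injections of 5 × 10^6 HepG2 cells. Mice with 80−200 mm3 tumors randomized, n = 6 per group, and dosed ip every other day with 6 or 12 mg/kg. Vehicle 5% DMSO in saline; HCPT 6 mg/kg as positive control. Tumor volume (lw²/2) and body weight measured three times weekly.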

HepG2 [16] = assay: Antiproliferative activity against human HepG2 cells by MTT assay; assay type: functional, cell-based; outline: as §2
T-24 [17] = assay: Cell cycle arrest in human T24 cells assessed as reduction in cell size at 5 uM after 48 hrs by FACS analysis relative to control; assay type: functional; set-up: scale not given: the % may be the effect or the level left
Outline: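 T24 cells treated for 48 h with 5 μM or DMSO, then ethanol-fixed and PI-stained. Relative cell size taken as mean forward scatter (FSC-H) by flow cytometry, compared with control.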

T-24 [18] = assay: Cell cycle arrest in human T24 cells assessed as effect on cyclin D expression up to 10 uM after 24 hrs by Western blot analysis; assay type: functional, cell-based; outline: as §1
T-24 [19] = assay: Effect on cell cycle distribution in human T24 cells assessed as late necrotic cells at 1 uM after 1 hr by Annexin V-FITC/propidium iodide staining based FACS analysis (reference value: 1.71%); assay type: functional
T-24 [20] = assay: Effect on cell cycle distribution in human T24 cells assessed as late necrotic cells at 10 uM after 1 hr by Annexin V-FITC/propidium iodide staining based FACS analysis (reference value: 1.71%); assay type: functional
T-24 [21] = assay: Effect on cell cycle distribution in human T24 cells assessed as late necrotic cells at 5 uM after 1 hr by Annexin V-FITC/propidium iodide staining based FACS analysis (reference value: 1.71%); assay type: functional

Sequence of Cellular tumor antigen p53 (Homo sapiens) (P04637 whole entry, looked up): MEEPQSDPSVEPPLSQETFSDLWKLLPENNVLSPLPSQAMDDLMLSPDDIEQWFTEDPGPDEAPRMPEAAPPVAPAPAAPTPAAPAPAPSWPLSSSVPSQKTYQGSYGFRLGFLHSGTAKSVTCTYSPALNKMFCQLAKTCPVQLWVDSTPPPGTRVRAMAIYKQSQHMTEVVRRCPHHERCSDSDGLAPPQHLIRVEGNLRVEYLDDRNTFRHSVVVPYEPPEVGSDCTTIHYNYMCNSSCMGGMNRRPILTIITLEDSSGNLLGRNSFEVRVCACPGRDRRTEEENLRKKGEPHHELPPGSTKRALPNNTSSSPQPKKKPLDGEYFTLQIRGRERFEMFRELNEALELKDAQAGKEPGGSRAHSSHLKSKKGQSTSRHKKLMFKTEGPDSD

Activity [1]: Active
Activity (Escherichia coli): inactive
IC50 (HeLa): 6.1 µM
IC50 (MGC-803): 4.29 µM
Activity [14]: Active
IC50 (HepG2 [16]): 3.8 µM
SMILES: CN(C)CCNc1nn2c(=O)c3cc(Br)ccc3nc2c2ccccc12
Activity (T-24 [2]): 50%
Activity (Mus musculus [3]): Non-Toxic
Activity (T-24 [4]): 89.4%
Activity (T-24 [5]): Dose-dependent effect
Activity (T-24 [6]): 8.1%
Activity (J82 [7]): 12.13%
Activity (Mus musculus [8]): Active
Activity (T-24 [9]): 6.77%
Activity (J82 [10]): 48.49%
Activity (T-24 [11]): inactive
Activity (Mus musculus [12]): Non-Toxic
Activity (T-24 [13]): 17.6%
inhibition in vivo at 12 mg/kg (HepG2 [15]): 61.3%
Activity (T-24 [17]): 87.7%
Activity (T-24 [18]): inactive
Activity (T-24 [19]): 6.54%
Activity (T-24 [20]): 13.4%
Activity (T-24 [21]): 10.6%

Source: ChEMBL document CHEMBL4017491, “Phthalazino[1,2-b]quinazolinones as p53 Activators: Cell Cycle Arrest, Apoptotic Response and Bak-Bcl-xl Complex Reorganization in Bladder Cancer Cells” (J Med Chem, 2017)
